Key:
Mus musculus [1] = organism: Mus musculus; experiment: Effective dose against (+)-SKF-10047-induced stereotyped behavior in mice was determined; format: functional
Summary of the method: (§1)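 Male ICR mice (25–30 g, 10 per group) acclimatized at least 1 h. Test drug given orally 30 min before (+)-SKF10,047 30 mg/kg ip. Stereotypy scored on a 0–5 scale from 10 min post-injection, every 5 min for 40 min. Vehicle plus three doses were tested. Total score expressed as percent of control, and ED25 derived.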

[2] = biological target: Serotonin 2 (5-HT2) receptor (Rattus norvegicus, UniProt P30994+P08909+P14842); experiment: Inhibitory concentration against radioligand [3H]ketanserin binding to 5-hydroxytryptamine 2 receptor in rat
Summary of the method: (§2)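 Male Wistar rat brain membranes in 50 mM Tris/HCl pH 7.7. Radioligands: PCP site 5 nM [3H]-PCP; D1 1 nM [3H]-SCH23390; 5-HT1A 0.2 nM [3H]-8-OH-DPAT; 5-HT2 5 nM [3H]-ketanserin; α1 0.2 nM [3H]-prazosin. Competition with at least five drug concentrations, filtration on PEI-soaked glass-fiber filters, scintillation counting, IC50 by nonlinear curve fit.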

[3] = biological target: T1, 5-hydroxytryptamine receptor 1A (Rattus norvegicus, UniProt P19327); experiment: Inhibitory concentration against radioligand [3H]hydroxy-2-(di-n-propylamino)-tetralin binding to 5-hydroxytryptamine 1A receptor in rat; summary of the method: as §2
T1 sequence (P19327 whole entry): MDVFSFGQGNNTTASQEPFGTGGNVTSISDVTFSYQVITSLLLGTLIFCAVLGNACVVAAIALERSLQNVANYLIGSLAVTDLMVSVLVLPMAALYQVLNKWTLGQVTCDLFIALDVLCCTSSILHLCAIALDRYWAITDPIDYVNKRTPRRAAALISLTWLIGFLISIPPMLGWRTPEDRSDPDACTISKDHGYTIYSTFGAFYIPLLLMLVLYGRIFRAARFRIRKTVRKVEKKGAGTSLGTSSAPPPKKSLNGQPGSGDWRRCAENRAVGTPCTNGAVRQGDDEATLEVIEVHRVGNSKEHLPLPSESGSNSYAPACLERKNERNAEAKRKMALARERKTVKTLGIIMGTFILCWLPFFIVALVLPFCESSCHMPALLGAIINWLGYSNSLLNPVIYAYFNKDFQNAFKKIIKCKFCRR

[4] = biological target: T2, Adrenergic receptor alpha-1 (Rattus norvegicus, UniProt P15823+P23944+P43140); experiment: Inhibitory concentration against radioligand [3H]prazosin binding to Alpha-1 adrenergic receptor in rat; summary of the method: as §2
T2 sequence (P15823 whole entry): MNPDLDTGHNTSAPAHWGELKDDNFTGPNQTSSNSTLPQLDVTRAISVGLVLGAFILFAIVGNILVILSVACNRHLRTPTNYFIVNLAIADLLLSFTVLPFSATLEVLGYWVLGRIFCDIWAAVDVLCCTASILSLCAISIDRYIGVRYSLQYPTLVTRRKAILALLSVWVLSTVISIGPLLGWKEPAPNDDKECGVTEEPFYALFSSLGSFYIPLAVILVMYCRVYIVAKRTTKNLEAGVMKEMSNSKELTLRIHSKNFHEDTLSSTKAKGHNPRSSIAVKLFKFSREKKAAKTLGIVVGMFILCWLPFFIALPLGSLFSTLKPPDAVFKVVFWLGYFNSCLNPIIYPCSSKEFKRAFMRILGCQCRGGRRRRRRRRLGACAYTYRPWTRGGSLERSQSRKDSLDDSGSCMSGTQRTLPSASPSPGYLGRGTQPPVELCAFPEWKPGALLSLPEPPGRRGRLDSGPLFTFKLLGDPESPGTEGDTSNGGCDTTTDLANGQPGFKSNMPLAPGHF
T2 sequence (P23944 whole entry): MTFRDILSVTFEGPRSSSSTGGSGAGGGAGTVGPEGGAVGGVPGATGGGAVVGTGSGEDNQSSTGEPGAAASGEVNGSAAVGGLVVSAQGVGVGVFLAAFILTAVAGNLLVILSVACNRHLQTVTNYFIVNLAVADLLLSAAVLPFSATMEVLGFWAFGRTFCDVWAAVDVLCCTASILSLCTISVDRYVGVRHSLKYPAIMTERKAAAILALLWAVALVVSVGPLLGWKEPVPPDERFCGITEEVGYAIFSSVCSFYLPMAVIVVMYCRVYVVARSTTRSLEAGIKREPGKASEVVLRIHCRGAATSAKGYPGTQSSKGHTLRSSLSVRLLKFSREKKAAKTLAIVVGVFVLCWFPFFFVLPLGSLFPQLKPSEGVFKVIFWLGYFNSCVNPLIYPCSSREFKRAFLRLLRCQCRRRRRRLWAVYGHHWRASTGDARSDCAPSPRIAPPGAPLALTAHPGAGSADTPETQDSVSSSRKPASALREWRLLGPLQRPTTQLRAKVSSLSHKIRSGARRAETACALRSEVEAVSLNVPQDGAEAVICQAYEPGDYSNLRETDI
T2 sequence (P43140 whole entry): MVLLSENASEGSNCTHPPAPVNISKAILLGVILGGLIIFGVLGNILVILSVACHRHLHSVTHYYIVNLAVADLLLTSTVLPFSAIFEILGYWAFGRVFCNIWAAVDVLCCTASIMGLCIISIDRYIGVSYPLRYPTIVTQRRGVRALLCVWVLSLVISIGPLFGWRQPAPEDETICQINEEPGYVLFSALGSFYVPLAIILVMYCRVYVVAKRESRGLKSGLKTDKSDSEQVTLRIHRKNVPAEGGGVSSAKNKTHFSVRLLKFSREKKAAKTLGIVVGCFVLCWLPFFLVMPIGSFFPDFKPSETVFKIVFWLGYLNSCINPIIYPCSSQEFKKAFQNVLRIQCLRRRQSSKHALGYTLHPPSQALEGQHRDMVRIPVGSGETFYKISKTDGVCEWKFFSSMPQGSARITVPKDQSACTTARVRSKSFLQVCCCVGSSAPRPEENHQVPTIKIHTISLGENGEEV

D(2) dopamine receptor = D(2) dopamine receptor (Rattus norvegicus, UniProt P61169); experiment: Inhibitory concentration against radioligand [3H](-)-sulpiride binding to Dopamine receptor D2 in rat
Chain of D(2) dopamine receptor (P61169 whole entry): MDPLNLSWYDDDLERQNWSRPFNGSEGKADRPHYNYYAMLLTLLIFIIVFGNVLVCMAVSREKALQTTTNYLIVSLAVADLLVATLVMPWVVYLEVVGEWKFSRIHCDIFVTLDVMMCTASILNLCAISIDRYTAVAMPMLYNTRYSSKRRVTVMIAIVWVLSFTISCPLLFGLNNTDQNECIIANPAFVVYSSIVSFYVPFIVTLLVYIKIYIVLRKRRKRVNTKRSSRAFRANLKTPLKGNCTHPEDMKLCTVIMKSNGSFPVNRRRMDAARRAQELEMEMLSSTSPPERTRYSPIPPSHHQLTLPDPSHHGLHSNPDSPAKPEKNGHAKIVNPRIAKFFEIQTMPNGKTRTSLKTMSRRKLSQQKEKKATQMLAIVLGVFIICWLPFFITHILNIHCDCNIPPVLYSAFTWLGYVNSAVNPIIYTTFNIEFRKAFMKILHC
Summary of the method: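 Striatal membranes from male Wistar rats (200–250 g), homogenized in 50 mM Tris/HCl pH 7.7, washed by repeated 50000g spins. Filtration on PEI-soaked glass-fiber filters, then scintillation counting. IC50 by nonlinear curve fitting, duplicate determinations.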

Mus musculus [5] = experiment: Effect at an intraperitoneal dose of 10 mg/kg against methamphetamine-induced hyperlocomotion in mice; format: functional
[6] = biological target: Glutamate receptor ionotropic, NMDA 1 (Rattus norvegicus, UniProt P35439); experiment: Inhibitory concentration against radioligand [3H]PCP binding to PCP site of N-methyl-D-aspartate glutamate receptor in rat; summary of the method: as §2
D(1A) dopamine receptor = D(1A) dopamine receptor (Rattus norvegicus, UniProt P18901); experiment: Inhibitory concentration against radioligand [3H]SCH-23390 binding to Dopamine receptor D1 in rat; summary of the method: as §2
Chain of D(1A) dopamine receptor (P18901 whole entry): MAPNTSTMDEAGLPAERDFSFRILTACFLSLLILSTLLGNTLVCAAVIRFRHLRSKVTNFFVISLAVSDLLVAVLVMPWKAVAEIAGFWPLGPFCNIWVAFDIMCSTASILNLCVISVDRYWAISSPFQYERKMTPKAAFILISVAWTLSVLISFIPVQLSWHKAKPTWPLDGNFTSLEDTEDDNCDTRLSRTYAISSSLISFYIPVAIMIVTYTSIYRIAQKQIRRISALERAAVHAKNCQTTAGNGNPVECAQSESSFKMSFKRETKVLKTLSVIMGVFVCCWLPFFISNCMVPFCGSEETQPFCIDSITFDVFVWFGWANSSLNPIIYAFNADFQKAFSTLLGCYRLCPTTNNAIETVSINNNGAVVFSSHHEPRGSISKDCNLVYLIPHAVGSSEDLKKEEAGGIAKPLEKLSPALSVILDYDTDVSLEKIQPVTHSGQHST

[7] = biological target: Sigma non-opioid intracellular receptor 1 (Rattus norvegicus, UniProt Q9R0C9); experiment: Inhibitory concentration against radioligand [3H]3-PPP binding to Sigma opioid receptor type 1 in rat brain membrane; format: cell membranes
Chain of Sigma non-opioid intracellular receptor 1 (Q9R0C9 whole entry): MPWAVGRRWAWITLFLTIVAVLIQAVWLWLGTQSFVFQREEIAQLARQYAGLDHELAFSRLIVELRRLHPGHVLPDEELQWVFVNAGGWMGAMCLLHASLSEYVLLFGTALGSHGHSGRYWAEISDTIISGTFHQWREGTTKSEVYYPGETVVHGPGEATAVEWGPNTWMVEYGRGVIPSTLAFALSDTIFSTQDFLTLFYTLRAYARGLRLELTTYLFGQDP
Summary of the method: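 Rat whole-brain membranes from male Wistar rats (200–250 g), homogenized in 50 mM Tris/HCl pH 7.7, washed by repeated 50000g spins. Incubated with 2 nM [3H]-(+)-3-PPP and at least five concentrations of unlabeled drug. Filtered on polyethylenimine-soaked glass-fiber filters and counted by scintillation. IC50 from nonlinear curve fitting of competition data, duplicate determinations.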

Mus musculus [8] = experiment: Effect at an intraperitoneal dose of 30 mg/Kg against (+)-SKF-10047-induced stereotyped behavior in mice was determined; format: functional; summary of the method: as §1

| SMILES | ED25 (Mus musculus [1]) [mg/kg] | IC50 [2] [µM] | IC50 [3] [µM] | IC50 [4] [µM] | IC50 (D(2) dopamine receptor) [µM] | Control (Mus musculus [5]) [%] | IC50 [6] [µM] | IC50 (D(1A) dopamine receptor) [µM] | IC50 [7] [µM] | Control (Mus musculus [8]) [%] |
| --- | --- | --- | --- | --- | --- | --- | --- | --- | --- | --- |
| CCCN(CCC)CCc1cccc(OC)c1OCCc1ccccc1.Cl | 79 | 8.8 | 3.58 | 11.7 | > 1 | 98 | > 10 | > 1 |  |  |
| CCCN(CCC)CCCc1ccc(OC)c(OCCc2ccccc2)c1.Cl | 44 | > 1 | 0.373 | 14.1 |  | 99 | > 1 | > 1 | 0.001 |  |
| CCCN(CCC)CCc1cccc(OC)c1OCc1ccccc1.O=C(O)C(=O)O |  |  |  |  | > 1 |  |  |  | 0.026 | 64 |
| CCCN(CCC)CCc1ccc(OC)c(OCCc2ccccc2)c1.Cl | 6.5 | > 1 | 6.46 | 10.8 | > 1 | 119 | > 1 | > 1 |  |  |

From ChEMBL document CHEMBL1132700, “Design, synthesis, structure-activity relationships, and biological characterization of novel arylalkoxyphenylalkylamine sigma ligands as potential antipsychotic drugs” (J Med Chem, 1999)
